Here are results for 27 molecules from ChEMBL document CHEMBL2331117 (J Med Chem, 2013).

Data set [1] concerns the target T1, Cytochrome P450 2C8 (Homo sapiens, UniProt P10632).
T1 sequence (P10632 whole entry): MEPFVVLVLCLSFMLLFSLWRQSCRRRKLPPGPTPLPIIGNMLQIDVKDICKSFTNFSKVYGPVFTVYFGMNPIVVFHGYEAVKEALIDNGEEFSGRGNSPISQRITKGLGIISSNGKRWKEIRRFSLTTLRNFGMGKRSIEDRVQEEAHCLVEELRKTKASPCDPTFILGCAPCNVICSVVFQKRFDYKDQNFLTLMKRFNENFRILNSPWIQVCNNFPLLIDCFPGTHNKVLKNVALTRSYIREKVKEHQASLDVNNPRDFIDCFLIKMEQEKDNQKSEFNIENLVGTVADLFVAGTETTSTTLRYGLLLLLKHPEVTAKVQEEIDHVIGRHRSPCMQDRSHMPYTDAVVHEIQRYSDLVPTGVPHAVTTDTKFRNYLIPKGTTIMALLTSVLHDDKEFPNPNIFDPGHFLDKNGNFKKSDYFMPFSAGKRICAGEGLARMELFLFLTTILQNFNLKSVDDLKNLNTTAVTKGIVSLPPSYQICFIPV
Briefly: Inhibition of CYP2C8 (unknown origin). It is filed as ADME.

Data set [2] can be described thus: Inhibition of mTORC1 (unknown origin)-mediated 4EBP1 phosphorylation after 120 mins by ELISA. Details: species or system Homo sapiens. Background: In an ELISA, binding on a coated surface is turned into a signal by an enzyme label.
Data set [3] is described as follows: Metabolic stability in mouse liver microsomes after 30 mins. It is filed as ADME, Microsome. The settings on record: read-out: Stability. On the technique in general: Liver microsomes are vesicles of endoplasmic reticulum, rich in cytochrome P450 enzymes.
Data set [4] has as its target Phosphatidylinositol 4,5-bisphosphate 3-kinase catalytic subunit alpha isoform (Homo sapiens, UniProt P42336). The data set is described as follows: Inhibition of PI3Kalpha (unknown origin) using PIP2 as substrate after 2 hrs by luminescence assay.
The target of data set [5] is Cytochrome P450 2C9 (Homo sapiens, UniProt P11712). Briefly: Inhibition of CYP2C9 (unknown origin). It is filed as ADME.
The target of data set [6] is Cytochrome P450 3A4 (Homo sapiens, UniProt P08684). The data set is described as follows: Inhibition of CYP3A4 (unknown origin). It is filed as ADME.
The nature of data set [7]: Inhibition of mTORC1-mediated phosphorylation of S6 at serine 240/244 in human PC3 cells after 3 hrs by ELISA. In kind it is cell-based. To be noted: PC-3, 3 h.
Data set [8] has as its target Cytochrome P450 2D6 (Homo sapiens, UniProt P10635). The data set is described as follows: Inhibition of CYP2D6 (unknown origin). It is filed as ADME.
A short description of data set [9]: Inhibition of mTORC2-mediated phosphorylation of AKT at serine 473 in human PC3 cells after 2 hrs and 50 mins by ELISA. It is filed as cell-based. To be noted: PC-3. Put shortly:
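Compound in 0.3% DMSO was added for 2 h 50 min, followed by 10 min stimulation with 20 ng/mL EGF. After formaldehyde fixation, pAKT (S473) and total AKT were detected by chemiluminescent cell ELISA. IC50 came from pAKT normalized to total AKT, relative to DMSO control. Mean, n ≥ 2.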

The nature of data set [10]: Plasma concentration in mouse at 100 mg/kg, po after 1 hr. It is filed as ADME, organism-based. Details: dose 100 mg/kg, route oral.
Data set [11] is described as follows: Plasma concentration in mouse at 100 mg/kg, po after 4 hrs. It is filed as ADME, organism-based. Also noted: dose 100 mg/kg, route oral.
The nature of data set [12]: Apparent permeability across MDCK cells. In kind it is ADME, cell-based, Canis lupus familiaris. The settings on record: dog.

Chain of Cytochrome P450 3A4 (P08684 whole entry): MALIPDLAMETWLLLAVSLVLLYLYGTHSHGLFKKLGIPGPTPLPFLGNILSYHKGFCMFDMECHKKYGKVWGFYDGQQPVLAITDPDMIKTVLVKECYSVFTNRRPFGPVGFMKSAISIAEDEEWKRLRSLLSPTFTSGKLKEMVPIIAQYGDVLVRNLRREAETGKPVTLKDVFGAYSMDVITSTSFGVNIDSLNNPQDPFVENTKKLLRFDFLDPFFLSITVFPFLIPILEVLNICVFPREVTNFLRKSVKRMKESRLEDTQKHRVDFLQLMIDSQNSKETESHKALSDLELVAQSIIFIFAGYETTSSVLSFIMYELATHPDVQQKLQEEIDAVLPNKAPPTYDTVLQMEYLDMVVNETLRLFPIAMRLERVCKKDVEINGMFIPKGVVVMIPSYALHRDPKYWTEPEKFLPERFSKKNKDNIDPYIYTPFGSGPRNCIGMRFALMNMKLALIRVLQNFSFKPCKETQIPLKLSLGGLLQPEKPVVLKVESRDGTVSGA
Chain of Cytochrome P450 2D6 (P10635 whole entry): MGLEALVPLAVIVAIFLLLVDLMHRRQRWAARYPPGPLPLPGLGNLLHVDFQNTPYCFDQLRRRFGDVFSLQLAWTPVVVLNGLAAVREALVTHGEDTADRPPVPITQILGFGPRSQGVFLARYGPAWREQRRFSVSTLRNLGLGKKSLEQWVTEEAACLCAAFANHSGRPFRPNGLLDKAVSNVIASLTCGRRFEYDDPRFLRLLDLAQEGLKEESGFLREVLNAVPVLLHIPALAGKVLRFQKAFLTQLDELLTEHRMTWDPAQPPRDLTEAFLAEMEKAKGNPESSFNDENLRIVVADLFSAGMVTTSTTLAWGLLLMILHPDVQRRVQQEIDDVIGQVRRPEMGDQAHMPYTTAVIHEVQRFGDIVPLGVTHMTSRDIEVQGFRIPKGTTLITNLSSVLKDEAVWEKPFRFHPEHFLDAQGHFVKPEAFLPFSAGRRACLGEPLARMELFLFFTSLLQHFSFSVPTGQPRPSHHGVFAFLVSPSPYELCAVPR
Chain of Phosphatidylinositol 4,5-bisphosphate 3-kinase catalytic subunit alpha isoform (P42336 whole entry, canonical isoform): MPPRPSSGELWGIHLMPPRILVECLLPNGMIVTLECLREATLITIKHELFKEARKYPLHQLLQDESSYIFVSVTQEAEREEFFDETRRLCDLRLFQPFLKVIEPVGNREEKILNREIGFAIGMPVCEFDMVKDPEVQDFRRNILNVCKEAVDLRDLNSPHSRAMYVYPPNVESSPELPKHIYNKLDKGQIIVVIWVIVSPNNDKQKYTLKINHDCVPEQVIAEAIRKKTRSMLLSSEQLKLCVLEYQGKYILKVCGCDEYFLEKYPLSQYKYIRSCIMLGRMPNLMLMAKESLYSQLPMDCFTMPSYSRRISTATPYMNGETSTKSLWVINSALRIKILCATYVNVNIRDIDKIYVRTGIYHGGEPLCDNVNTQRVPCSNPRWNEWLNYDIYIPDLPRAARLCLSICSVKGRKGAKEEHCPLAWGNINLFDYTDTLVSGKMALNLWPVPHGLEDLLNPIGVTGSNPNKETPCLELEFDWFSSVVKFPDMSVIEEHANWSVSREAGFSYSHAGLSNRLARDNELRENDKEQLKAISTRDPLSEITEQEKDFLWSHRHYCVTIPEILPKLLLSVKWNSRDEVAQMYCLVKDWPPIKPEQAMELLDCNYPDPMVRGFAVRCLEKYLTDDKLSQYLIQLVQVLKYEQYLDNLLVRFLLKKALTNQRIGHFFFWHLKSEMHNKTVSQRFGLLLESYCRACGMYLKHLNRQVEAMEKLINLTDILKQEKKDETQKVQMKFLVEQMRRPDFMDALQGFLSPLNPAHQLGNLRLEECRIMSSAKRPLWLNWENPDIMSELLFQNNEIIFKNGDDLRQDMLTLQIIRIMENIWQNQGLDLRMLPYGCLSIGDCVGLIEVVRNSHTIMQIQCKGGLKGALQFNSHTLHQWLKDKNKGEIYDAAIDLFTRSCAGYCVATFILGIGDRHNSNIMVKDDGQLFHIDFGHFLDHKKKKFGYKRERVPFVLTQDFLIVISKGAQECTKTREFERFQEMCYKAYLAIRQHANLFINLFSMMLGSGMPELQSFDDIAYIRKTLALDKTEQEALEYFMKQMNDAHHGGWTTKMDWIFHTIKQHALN
Chain of Cytochrome P450 2C9 (P11712 whole entry): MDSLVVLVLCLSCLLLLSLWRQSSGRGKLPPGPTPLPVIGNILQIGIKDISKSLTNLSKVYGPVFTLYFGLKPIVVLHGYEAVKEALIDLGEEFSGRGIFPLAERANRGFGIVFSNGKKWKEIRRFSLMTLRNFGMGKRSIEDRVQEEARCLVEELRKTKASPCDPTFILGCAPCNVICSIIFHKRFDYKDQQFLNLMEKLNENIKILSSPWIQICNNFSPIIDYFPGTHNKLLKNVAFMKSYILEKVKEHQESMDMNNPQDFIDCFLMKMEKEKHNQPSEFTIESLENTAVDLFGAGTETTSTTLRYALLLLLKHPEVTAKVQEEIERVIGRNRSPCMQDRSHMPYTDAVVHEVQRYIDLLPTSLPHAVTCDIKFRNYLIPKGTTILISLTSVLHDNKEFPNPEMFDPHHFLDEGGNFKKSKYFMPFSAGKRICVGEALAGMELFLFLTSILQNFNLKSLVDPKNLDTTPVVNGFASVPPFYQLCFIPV

For the molecule `CS(=O)(=O)c1ccc(C(=O)N2CCOc3ccc(-c4ccc5nc[nH]c5c4)cc3C2)c(Br)c1`, the INH was 3.4 µM in data set [1], 4.2 µM in data set [5], 3 µM in data set [6] and 9.2 µM in data set [8]. Further, the IC50 was found to be 5.2 nM in [2], 693 nM in data set [4], 343 nM in [7] and 453 nM in data set [9]. The remaining at 0.5 h in data set [3] amounted to 45%.

With `Cc1cc(S(C)(=O)=O)ccc1C(=O)N1CCOc2ccc(-c3ccc4nc[nH]c4c3)cc2C1`, the INH in data set [1] is 5.4 µM; in data set [5], 2.9 µM; in data set [6], 4.1 µM; in [8], 9.3 µM. For the same molecule, the half-inhibitory concentration (IC50) in data set [2] was 5.7 nM; in data set [4], above 3000 nM; in data set [7], 422 nM; in [9], 1010 nM. Moreover, the remaining at 0.5 h in [3] is 51%.

As to `CCCc1cc(S(C)(=O)=O)ccc1C(=O)N1CCOc2ccc(-c3ccc4nc[nH]c4c3)cc2C1`, the IC50 in [2] was 28 nM; in data set [4], above 3000 nM; in data set [7] it was 1180 nM; in [9], 3300 nM. For the same molecule, in data set [3], the remaining at 0.5 h amounted to 87%.

Regarding `O=C(c1ccccc1)N1CCOc2ccc(-c3cnc4ccccc4c3)cc2C1`, the IC50 worked out at 200 nM in [2] and 3130 nM in data set [4].

As for `Cc1nc2ccc(-c3ccc4c(c3)CN(C(=O)c3ccc(C(=O)C(F)(F)F)cc3)CCO4)cc2[nH]1`, in data set [10], the concentration at 1 h was 1000 nM. Further, the IC50 is 0.5 nM in data set [2], 89 nM in data set [4] and 239 nM in data set [7]. The remaining at 0.5 h in [3] amounted to 50%. Also, the concentration at 4 h in [11] turned out to be 200 nM.

For the molecule `CCc1cc(S(C)(=O)=O)ccc1C(=O)N1CCOc2ccc(-c3ccc4nc[nH]c4c3)cc2C1`, the INH is 5.6 µM in [1], 5.4 µM in data set [5], 2 µM in [6] and above 20 µM in [8]. Moreover, the IC50 in data set [2] is 5.2 nM; in data set [4], above 3000 nM; in [7] it was 233 nM; in [9], 689 nM. For the same molecule, in data set [3], the remaining at 0.5 h stood at 50%.

Take `O=C(c1ccc(C(=O)C(F)(F)F)cc1)N1CCOc2ccc(-c3ccc4ccccc4c3)cc2C1`: the IC50 amounted to 73.7 nM in [2] and 1460 nM in [4].

For the molecule `c1ccc2ncc(-c3ccc4c(c3)CNCCO4)cc2c1`, the IC50 in data set [2] and in data set [4] was above 10000 nM throughout.

In the case of `O=C(c1ccc(C(=O)C(F)(F)F)cc1)N1CCOc2ccc(-c3ccccc3)cc2C1`, the IC50 in [2] is 119 nM; in data set [4], 2310 nM.

Turning to `O=C(c1ccc(C(=O)C(F)(F)F)cc1)N1CCOc2ccc(-c3ccc4cn[nH]c4c3)cc2C1`, the IC50 in data set [2] is 3.5 nM; in [4] it was 259 nM; in data set [7] it was 674 nM. Besides, the remaining at 0.5 h in [3] came out at 60%.

Take `CCNc1cc(S(C)(=O)=O)ccc1C(=O)N1CCOc2ccc(-c3ccc4nc[nH]c4c3)cc2C1`: the results for the IC50 in [2] and in [4] were 204 nM and above 3000 nM, respectively.

On to `O=C(c1ccc(C(=O)C(F)(F)F)cc1)N1CCOc2ccc(-c3cn[nH]c3)cc2C1`, for which the IC50 was found to be 29.7 nM in [2], 1050 nM in [4] and 718 nM in [7]. For the same molecule, in [3], the remaining at 0.5 h came to 3%.

For `CC(=O)c1ccc(C(=O)N2CCOc3ccc(-c4ccc5cn[nH]c5c4)cc3C2)cc1`, the IC50 turned out to be 14 nM in data set [2] and 1800 nM in [4].

Regarding `CS(=O)(=O)c1ccc(C(=O)N2CCOc3ccc(-c4ccc5nc[nH]c5c4)cc3C2)c(Cl)c1`, the INH worked out at 5.4 µM in data set [1], 9 µM in [5], 3.5 µM in data set [6] and 9.2 µM in data set [8]. The IC50 in data set [2] turned out to be 23.2 nM; in data set [4], 705 nM; in [7] it was 337 nM; in data set [9], 1060 nM. In addition, the remaining at 0.5 h in [3] came to 58%.

With `O=C(c1ccc(C(=O)C(F)(F)F)cc1)N1CCOc2ccc(-c3cccnc3)cc2C1`, the IC50 in [2] is 72.7 nM; in [4] it was 1130 nM.

On to `Cc1c(C(=O)N2CCOc3ccc(-c4ccc5nc[nH]c5c4)cc3C2)ccc(S(C)(=O)=O)c1F`, for which the INH in [1] was 3.4 µM; in data set [5], 6.4 µM; in [6], 3.4 µM; in data set [8], 9.6 µM. Moreover, the IC50 in data set [2] was 1.4 nM; in data set [4], 2340 nM; in data set [7] it was 329 nM; in data set [9], 437 nM. Moreover, in data set [3], the remaining at 0.5 h worked out at 94%.

`Cc1cc(C(=O)N2CCOc3ccc(-c4ccc5nc[nH]c5c4)cc3C2)ccc1S(C)(=O)=O`: the IC50 in data set [2] was 6.6 nM; in data set [4], 459 nM; in data set [7], 591 nM; in [9], 1220 nM. In addition, the remaining at 0.5 h in [3] was determined as 68%.

As for `CC(=O)Nc1cccc(-c2ccc3c(c2)CN(C(=O)c2ccc(C(=O)C(F)(F)F)cc2)CCO3)c1`, the IC50 in data set [2] stood at 115 nM; in data set [4], 238 nM.

Turning to `O=C(c1ccc(C(=O)C(F)(F)F)cc1)N1CCOc2ccccc2C1`, the IC50 in data set [2] and in data set [4] was above 10000 nM in each case.

`NS(=O)(=O)c1ccc(C(=O)N2CCOc3ccc(-c4ccc5nc[nH]c5c4)cc3C2)cc1`: the INH in data set [1] is 13.9 µM; in [5], 1.3 µM; in data set [6], 6.3 µM; in [8], 4.3 µM. Besides, the IC50 in [2] was 2.9 nM; in data set [4] it was 763 nM; in data set [7], 1800 nM; in [9], 1670 nM. Moreover, in data set [3], the remaining at 0.5 h is 64%. Further, the Papp in [12] came to 4.2 ×10⁻⁶ cm/s.

`CCS(=O)(=O)c1ccc(C(=O)N2CCOc3ccc(-c4ccc5nc[nH]c5c4)cc3C2)cc1`: the INH in [1] is 5 µM; in data set [5], 1.7 µM; in [6], 2.2 µM; in data set [8], 3.3 µM. The IC50 is 3.6 nM in data set [2], 2170 nM in [4], 343 nM in data set [7] and 1080 nM in data set [9]. In addition, in [3], the remaining at 0.5 h worked out at 72%.

Take `O=C(c1ccc(C(F)(F)F)cc1)N1CCOc2ccc(-c3ccc4nc[nH]c4c3)cc2C1`: the INH in [1] amounted to 3.6 µM; in [5], 1.6 µM; in data set [6], 1.9 µM; in [8], 3.1 µM. Also, the IC50 in data set [2] was determined as 3.5 nM; in [4], 1090 nM; in data set [7], 306 nM; in data set [9], 680 nM. For the same molecule, the remaining at 0.5 h in data set [3] was 74%.

Consider `O=C(c1ccc(C(=O)C(F)(F)F)cc1)N1CCOc2ccc(-c3ccc4[nH]ncc4c3)cc2C1`, for which the values for the IC50 in data set [2], in [4] and in [7] were 4.3 nM, 137 nM and 503 nM, respectively. Moreover, in data set [3], the remaining at 0.5 h was 23%.

For the molecule `CS(=O)(=O)c1ccc(C(=O)N2CCOc3ccc(-c4ccc(N)nc4)cc3C2)cc1`, the INH in data set [1] is above 20 µM; in [5], 18.8 µM; in data set [6], above 20 µM; in [8] it was above 20 µM. The IC50 in [2] came to 13 nM; in data set [4] it was 2900 nM; in [7], 1180 nM; in data set [9] it was 1970 nM. The remaining at 0.5 h in data set [3] turned out to be 100%.

`CNS(=O)(=O)c1ccc(C(=O)N2CCOc3ccc(-c4ccc5nc[nH]c5c4)cc3C2)cc1`: the INH in data set [1] was 1.6 µM; in data set [5], 1.1 µM; in data set [6], 2.8 µM; in data set [8], 2.3 µM. Also, the IC50 in [2] is 3.5 nM; in [4], 1090 nM; in [7], 451 nM; in [9] it was 812 nM. Moreover, the remaining at 0.5 h in data set [3] turned out to be 64%. Also, in data set [12], the Papp came to 4.2 ×10⁻⁶ cm/s.

Regarding `CCc1c(C(=O)N2CCOc3ccc(-c4ccc5nc[nH]c5c4)cc3C2)ccc(S(C)(=O)=O)c1F`, the INH in data set [1] worked out at 3.1 µM; in data set [5], 2.2 µM; in data set [6] it was 2.6 µM; in [8], 11.5 µM. In addition, the IC50 in data set [2] is 2.9 nM; in [4] it was above 3000 nM; in [7] it was 152 nM; in [9], 277 nM. The remaining at 0.5 h in data set [3] amounted to 59%.

On to `CC(=O)c1ccc(C(=O)N2CCOc3ccc(-c4ccc5cnn(C)c5c4)cc3C2)cc1`, for which the IC50 in [2] stood at 342 nM; in [4], 2450 nM.

Broadly, the IC50 is the concentration that gives 50% inhibition. As a reminder, the Papp is a coefficient for how fast a substance crosses the barrier.
